Measurements from PubChem BioAssay.
Inconclusive results are not listed.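 The calls were made as follows, unless noted: active = viability increase at or above a cutoff of the median across tested compounds plus 3 SD (cut at about 8.5% in these data, passing the limit was not always enough); inconclusive = some gains above the cutoff, reason not given; inactive = the rest.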

Tests used:
[1] = S. cerevisiae growth inhibition in permissive medium (OD615), pilot counter-assay for S. cerevisiae lifespan shortening project, permissive growth control (AID 705;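 active = growth inhibition above 25% in both replicates, a cutoff set 3 SD above the mean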); conditions: OD615, 24 h, at 10 µM, stronger effect = higher value
Procedure, shortened: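 Test system: Saccharomyces cerevisiae strain carrying genetically modified DeaD replicative-lifespan system; buffer or medium: SC raffinose/galactose permissive medium; dosing: one dose 10 µM, DMSO 0.25% final; times: 24 h exposure, 30 °C; measured by: OD at 615 nm; read-out basis: growth inhibition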

[2] = S. cerevisiae growth inhibition in restrictive medium, OD615, pilot screen, restrictive growth control, yeast lifespan reduction project (AID 706;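 active = growth inhibition above a set limit, 3 SD over mean compound inhibition, in both replicates, cut at about 43% in these data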;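 also: modified DeaD lifespan yeast strain shifted to restrictive glucose medium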); conditions: OD615, 48 h, at 10 µM, stronger effect = higher value
Procedure, shortened: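 material = engineered S. cerevisiae DeaD strain | buffer or medium = glucose-based CSMM-D restrictive medium | dosing = one concentration, 10 µM final, 0.25% DMSO | schedule = 4 h pre-growth plus 48 h compound exposure, 30 °C | detection = OD615 absorbance reading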

[3] = doxorubicin toxicity protection in MRP-1 cells – H69AR cells, CellTiter-Glo, duplicate, MRP-1 activator project, pilot screen (AID 807); conditions: H69AR viability with doxorubicin, CellTiter-Glo luminescence; at 10 µM; stronger effect = higher value;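 also: compound pretreatment 18-22 h then 72 h combined with doxorubicin; 0% = doxorubicin alone and 100% = vehicle without doxorubicin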
[4] = viability of HCT116 without oncogenic beta-catenin – human colon tumor cells, pilot screen (AID 823;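 active = cell viability at or below a set limit in both duplicate runs, the limit being the all-compound median minus 4 SD, cut at about 23% in these data, passing the limit was not always enough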;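 also: 0% = wells killed by 20 µM Hyamine and 100% = untreated DMSO cell wells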); conditions: HCT116 beta-catenin knockout viability, CellTiter-Glo, 60 h; at 10 µM; stronger effect = lower value
[5] = RAM pathway blockade in budding yeast – dse1pr::URA3 reporter, 5-FOA selection, pilot screen (AID 869;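 active = inhibition over a set limit, the all-compound mean plus 3 SD, in both replicate runs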;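 also: 0% = DMSO wells with no growth and 100% = 10 µM 1-NA-PP1 with full growth; RAM network block rescues cells from 5-FOA so hits raise OD615 growth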); conditions: S. cerevisiae dse1pr::URA3 5-FOA growth, OD615, 2 d; at 10 µM; stronger effect = higher value; strain carries analog-sensitive mutant Cbk1 kinase
[6] = RAM signaling pathway blockade in yeast – S. cerevisiae, Pdr1DBD-CYC8 efflux-inhibited sensitized strain, primary screen (AID 1298;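 active = RAM network inhibition above 8.4% in each of two replicates, 3 SD over the compound average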;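 also: 0% = DMSO untreated cells without growth and 100% = 10 µM 1-NA-PP1 full growth; higher means more yeast growth rescued from 5-FOA killing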); conditions: S. cerevisiae cbk1-as DSE1-URA3 strain, 5-FOA growth OD615, 2 d; at 50 µM; stronger effect = higher value

Cc1ccc(Cn2c(Sc3nccc(C)n3)nc3c2c(=O)[nH]c(=O)n3C)cc1
inactive: growth inhibition [1] -22.6% | growth inhibition [2] 2.41% | viability increase [3] -2.6% | viability [4] 83.5% | inhibition [5] 2.89% | RAM network inhibition [6] 3.29%

Cc1cccc(C)c1NC(=O)CSc1nnc([C@@H]2CCCN2C(=O)OC(C)(C)C)o1
inactive: growth inhibition [1] -11.8% | growth inhibition [2] -6.59% | viability increase [3] -1.42% | viability [4] 96.3% | inhibition [5] 2.23% | RAM network inhibition [6] 8.94%

C=CCNC(=O)c1ccc2c(c1)nnn2C
inactive: growth inhibition [1] -16% | growth inhibition [2] -12.7% | viability increase [3] -0.65% | viability [4] 103% | inhibition [5] 2.63% | RAM network inhibition [6] 4.93%

CCOc1ccc(N(CC(=O)NC2CCCCCC2)S(=O)(=O)c2c(C)noc2C)cc1
inactive: growth inhibition [1] -4.29% | growth inhibition [2] -1.42% | viability increase [3] -6.44% | viability [4] 44.8% | inhibition [5] 3.02% | RAM network inhibition [6] 5.55%

Cc1ccc(C(=O)N2CCN(C)CC2)cc1S(=O)(=O)N1CCCCC1
inactive: growth inhibition [1] 0.05% | growth inhibition [2] -11.5% | viability increase [3] -2.65% | viability [4] 90.1% | inhibition [5] 1.31% | RAM network inhibition [6] 0.57%

CN1CCc2c(sc3nc(SCC(=O)N4CCOCC4)nc(N)c23)C1
inactive: growth inhibition [1] -4.38% | growth inhibition [2] 0.52% | viability increase [3] -4.4% | viability [4] 95.1% | inhibition [5] 0.215% | RAM network inhibition [6] 5.05%

OCC1(c2cc(C(F)(F)F)n[nH]2)CCCCC1
inactive: growth inhibition [1] 5.65% | growth inhibition [2] -0.23% | viability increase [3] -2.12% | viability [4] 91.4% | inhibition [5] 1.2% | RAM network inhibition [6] -0.68%

CCOC(=O)c1nc(-c2ccc3c(c2)OCO3)[nH]c1C
inactive: growth inhibition [1] -0.36% | growth inhibition [2] -0.67% | viability increase [3] -6.6% | viability [4] 29.7% | inhibition [5] 3.15% | RAM network inhibition [6] 1.76%

CCCCNC(=O)c1ccc(NC(=O)C2CCCO2)cc1 (stereo not drawn)
inactive: growth inhibition [1] -3.29% | growth inhibition [2] -3.53% | viability increase [3] -0.44% | viability [4] 96.5% | inhibition [5] 1.81% | RAM network inhibition [6] 3.01%

O=C(CN1CCN(c2ccccn2)CC1)Nc1cccc(C(F)(F)F)c1
inactive: growth inhibition [1] -3.17% | growth inhibition [2] 5.07% | viability increase [3] -1.96% | viability [4] 97.9% | inhibition [5] 2.27% | RAM network inhibition [6] 2.45%

CCOc1cc(OCC)cc(C(=O)Nc2cccnc2)c1
inactive: growth inhibition [1] -12.6% | growth inhibition [2] -12.7% | viability increase [3] -1.99% | viability [4] 100% | inhibition [5] 1.77% | RAM network inhibition [6] 4.32%

O=C(Nc1cccc(Cl)c1Cl)c1ccncc1
inactive: growth inhibition [1] -9.8% | growth inhibition [2] -0.975% | viability increase [3] -0.14% | viability [4] 103% | inhibition [5] 1.85% | RAM network inhibition [6] 4.88%

O=C(Nc1ccc2c(c1)OCCO2)c1ccc(NC(=O)C2CCCO2)cc1 (stereo not drawn)
inactive: growth inhibition [1] -10.9% | growth inhibition [2] -3.79% | viability increase [3] -0.87% | viability [4] 72.7% | inhibition [5] 2.04% | RAM network inhibition [6] 3.27%

Cc1ccc(OCCCC(=O)Nc2nncs2)cc1
inactive: growth inhibition [1] -9.25% | growth inhibition [2] -13.4% | viability increase [3] 0.75% | viability [4] 105% | inhibition [5] 1.92% | RAM network inhibition [6] 1.98%

Cc1nc(-n2nnc3ccccc32)c2c3c(sc2n1)CCCC3
inactive: growth inhibition [1] -14.5% | growth inhibition [2] 0.92% | viability increase [3] -2.54% | viability [4] 82% | inhibition [5] 1.11% | RAM network inhibition [6] 3.02%

COc1ccc(NS(=O)(=O)c2cccc(-c3nnc4n3CCCCC4)c2)cc1
inactive: growth inhibition [1] -9.52% | growth inhibition [2] 10.2% | viability increase [3] -3.38% | viability [4] 92.6% | inhibition [5] 1.11% | RAM network inhibition [6] 1.97%

CC(C)Sc1nc(NCc2ccco2)c2c3c(sc2n1)COC(C)(C)C3
inactive: growth inhibition [1] 3.17% | growth inhibition [2] 22.4% | viability increase [3] -8.23% | viability [4] 56% | inhibition [5] -0.26% | RAM network inhibition [6] 7.33%

Cc1nc2c3c4c(sc3n3c(SCC(=O)NCc5ccco5)nnc3n2n1)COC(C)(C)C4
inactive: growth inhibition [1] -15.2% | growth inhibition [2] 3.31% | viability increase [3] -6.89% | viability [4] 88.7% | inhibition [5] 1.85% | RAM network inhibition [6] 5.05%
